# Source: PubChem BioAssay (several laboratories)
# H9c2 protect: cardioprotection against H2O2-induced cell death, primary screen, uHTS, H9c2 cells, ATPLite luminescence. protection from H2O2 cell death, % at 20 µM. 0.63% of 360,000 active. H9c2 cardiomyocytes, H2O2 injury protection, 2 h;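 active means compounds giving at least 50% protection of heart cells from peroxide-induced death in the single-dose screen, raw or plate-pattern-corrected value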
# T cruzi inh: inhibitors of intracellular T. cruzi growth, primary screen, luminescence, NIH3T3 host cells; T. cruzi beta-gal in NIH3T3, 90 h; inhibition, % (no concentration beside the values); 1.4% of 300,000 active; AID 1885, 2009;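 active means mean inhibition across valid replicates above about 55%, limit read from the data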;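 further: signal also drops with host cell toxicity which is not excluded here; higher percent means less beta-gal luminescence so fewer parasites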
#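 Assay system: NIH/3T3 host cells with β-galactosidase reporter T. cruzi; input: 5,000 host fibroblasts per well; compound: single 50 nL compound addition per well in DMSO; timing: ≥90 h infection period, 3 h prior cell attachment; measured by: GalScreen β-gal luminescence, detergent lysis, 60 min; evaluation: percent inhibition of parasite-derived β-gal signal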
# PP5 primary: PP5 phosphatase inhibitors, primary screen, biochemical, fluorescence. Serine/threonine-protein phosphatase 5 (Homo sapiens), P53041. purified PP5c, OMFP substrate fluorescence. inhibition, % at 6.7 µM. 0.18% of 320,000 active. AID 1987, 2009;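 active means inhibition above the campaign's mean inhibition across all tested compounds plus 3 SD, cut at about 9.5% in these data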
# CTSL1 counter: Fasciola hepatica cathepsin L1 inhibitors, primary screen, counter-screen for PFM18AAP inhibitor project, biochemical, QFRET, fluorogenic peptide substrate; recombinant F. hepatica cathepsin L1, Z-Leu-Arg-MCA fluorescence; inhibition, % at 5.96 µM; 0.49% of 300,000 active; AID 1906, 2009;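 active means inhibition above the mean of all tested compounds plus 3 SD, set per screening campaign, cut at about 17% in these data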
# pCIP destab: p/CIP-EGFP fusion destabilizers, primary screen, fluorescence, F442A cells. 16 h. decrease of EGFP signal, % at 10 µM. 0.01% of 290,000 active. AID 1984, 2009;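 active means EGFP signal decrease of at least 30% at 10 µM or well 3 SD below plate mean, unless failing retest; inactive means the rest, including hits failing retest or dose response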
# GASC-1 inh: inhibitors of GASC-1 histone demethylase, primary screen, biochemical, fluorescence, DELFIA europium; 0.069% of 330,000 active; inhibition, % at 2.35 µM; Lysine-specific demethylase 4C (Homo sapiens), Q9H3R0; GST-JMJD2C(1-420) H3K9me3 demethylation;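 active means more than half of a compound's replicate wells show inhibition beyond 50%, single wells judged on their own value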;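 further: signal counts dimethyl H3K9 product captured on neutravidin plate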
# Target sequence (Q9H3R0 1-420 limits assumed): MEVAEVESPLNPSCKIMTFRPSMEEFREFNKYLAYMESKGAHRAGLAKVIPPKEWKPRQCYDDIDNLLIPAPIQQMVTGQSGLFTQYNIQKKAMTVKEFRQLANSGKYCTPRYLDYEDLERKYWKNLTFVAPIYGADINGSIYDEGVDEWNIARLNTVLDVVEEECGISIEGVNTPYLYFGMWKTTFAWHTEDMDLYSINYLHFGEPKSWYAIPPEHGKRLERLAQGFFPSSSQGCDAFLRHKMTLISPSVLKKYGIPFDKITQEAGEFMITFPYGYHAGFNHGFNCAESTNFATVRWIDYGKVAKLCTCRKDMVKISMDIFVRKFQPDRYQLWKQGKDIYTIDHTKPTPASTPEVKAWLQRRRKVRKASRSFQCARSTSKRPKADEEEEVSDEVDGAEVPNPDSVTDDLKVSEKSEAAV
# Numbers stand for hits; – = inactive; · = not tested or not shown. Compounds with a hit are over-represented: about 2.4% of the library has one in this group of screens.
SMILES,H9c2 protect,T cruzi inh,PP5 primary,CTSL1 counter,pCIP destab,GASC-1 inh
CCc1ccc(CNCCc2ccc(F)cc2)cc1,–,58.8,–,–,–,–
CC(=O)OC1(c2ccccc2)CCN(C)CC1(C)C (stereo not given),–,–,–,–,–,–
CC(=O)N1Cc2cnnn2-c2ccccc2C1(C#N)Cc1ccccc1 (stereo not given),–,·,·,·,·,·
O=C(CSC1c2ccccc2-c2ccccc21)N/N=C/c1ccc(C(=O)O)cc1,–,–,–,–,–,–
CC(C)(C)n1nnnc1C(C1CC1)N1CCC2(CC1)C(=O)NCN2c1ccccc1 (stereo not given),–,·,·,·,·,·
COCCCn1c(N)c(C(=O)Nc2ccccc2)c2nc3ccccc3nc21,–,–,–,–,–,–
C[C@]12CCC3C(CC[C@H]4C[C@H](OC(=O)c5cccnc5)CC[C@]34C)C1CCC2=O (stereo not given in full),–,·,·,·,·,–
CC(=O)Nc1ccc(S(=O)(=O)N2Cc3cnnn3-c3ccccc3C2C#N)cc1 (stereo not given),–,·,·,·,·,·
Cc1ccc(N2C(=O)NC(=O)/C(=C/C=C/c3ccco3)C2=O)cc1,–,–,–,–,–,–
Cn1ncnc2c(=O)n(C)c(=O)nc1-2,–,62.6,13.0,110.8,–,81.0
Cc1nc2ccccc2c(=O)n1-c1cc([N+](=O)[O-])cc([N+](=O)[O-])c1,–,55.3,–,–,–,–
Cc1nc2ccccc2c(=O)n1-c1ccncc1,–,–,–,–,–,–
CCOCN(C(=O)CCl)c1c(C)cccc1CC,–,–,–,–,·,–
COc1ccc(CNCCc2cccc(F)c2)c2ccccc12,·,–,·,·,–,–
COC(=O)C1=C(c2cc3ccccc3s2)C[C@@H]2CC[C@H]1N2C(=O)NCc1ccc(C(F)(F)F)cc1,–,57.4,–,–,·,–
O=c1c2ccccc2nc(/C=C/c2ccc(O)c(O)c2)n1-c1ccccc1,56.3,–,–,–,–,–
COc1ccc(CNCCc2ccc(Cl)cc2)c(OC)c1OC,–,64.1,–,–,–,–
CN(C)c1ccc(-[n+]2c(-c3ccccc3)cc(-c3ccccc3)cc2-c2ccccc2)cc1,–,60.7,·,·,–,–
CC12CCC(=O)C=C1CC(O)C1C2CCC2(C)C1CCC2(C)O (stereo not given),–,·,·,·,·,·
COC(=O)C1=C(c2ccc(-c3ccccc3)c(F)c2)C[C@@H]2CC[C@H]1N2C(=O)NCc1ccco1,–,·,–,·,·,–
CCOC(=O)C1=CC(=C2C(=O)N(CC)C(=S)N(CC)C2=O)c2ccccc2O1,·,–,–,–,–,52.6
O=[N+]([O-])c1ccc(CNCCc2ccccc2)cc1,–,58.6,–,–,–,–
CCc1ccccc1NC(=O)CN1CCN(C(=O)COc2ccccc2C#N)CC1,–,·,–,·,·,–
COC(=O)C1=C(c2ccc(F)cc2F)C[C@@H]2CC[C@H]1N2C(=O)N1CCCCC1,–,·,–,·,·,–
COc1ccc(CN2Cc3cc(-c4cccc(F)c4)ccc3-n3nncc3C2)cc1,–,·,·,·,·,·
SMILES,H9c2 protect,T cruzi inh,PP5 primary,CTSL1 counter,pCIP destab,GASC-1 inh
C=CCn1c(C)c(C=C2C(=O)NC(=O)NC2=O)c2ccccc21,–,–,–,–,–,50.1
COc1cc(/C=C/c2nc3ccccc3c(=O)n2-c2ccccc2O)ccc1O,50.0,–,–,–,–,–
O=C1CN=C(c2cccc(Br)c2)c2cc(Br)ccc2N1,–,–,–,–,–,–
CCCCC(CC)CNCC(O)c1ccccc1 (stereo not given),–,77.7,–,–,–,–
COc1cccc(CCNCc2cccc(C(F)(F)F)c2)c1,–,64.1,–,–,–,–
NC1=NC(=O)N2CC12 (stereo not given),–,·,·,·,·,·
O=C1NC(=O)N(Cc2ccc(F)cc2)C(=O)/C1=C\C=C\c1ccco1,–,–,–,–,–,68.8
Cc1cc(C)cc(N2C(=O)NC(=O)/C(=C\C=C\c3ccco3)C2=O)c1,61.2,–,–,–,–,–
Clc1ccc(NC2=NCCCS2)cc1Cl,–,54.8,–,–,–,–
